Test results reported in ChEMBL document CHEMBL1177686, “Constrained peptidomimetics as antiplasmodial falcipain-2 inhibitors” (Bioorg Med Chem, 2010).

Experiments:
Cathepsin B = Cathepsin B (Homo sapiens, UniProt P07858); experiment: Inhibition of human cathepsin B
[1] = target: T1, Falcipain 2 (Plasmodium falciparum) (UniProt Q9N6S8); experiment: Ratio of Kinact to Ki for Plasmodium falciparum recombinant falcipain-2 after 10 min
T1 sequence (whole entry): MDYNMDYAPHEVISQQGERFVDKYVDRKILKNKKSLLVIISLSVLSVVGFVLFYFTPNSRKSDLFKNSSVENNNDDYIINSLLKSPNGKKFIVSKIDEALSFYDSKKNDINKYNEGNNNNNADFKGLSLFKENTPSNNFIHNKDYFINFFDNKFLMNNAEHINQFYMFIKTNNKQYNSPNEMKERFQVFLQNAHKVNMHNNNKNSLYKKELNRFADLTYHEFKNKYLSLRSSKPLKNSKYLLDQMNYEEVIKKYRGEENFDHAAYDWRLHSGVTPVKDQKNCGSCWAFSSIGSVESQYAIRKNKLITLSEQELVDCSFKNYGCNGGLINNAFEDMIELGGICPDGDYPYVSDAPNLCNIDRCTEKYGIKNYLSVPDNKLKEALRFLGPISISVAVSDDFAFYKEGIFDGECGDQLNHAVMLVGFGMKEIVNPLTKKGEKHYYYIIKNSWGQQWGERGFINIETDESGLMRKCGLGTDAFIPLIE

Plasmodium falciparum = experiment: Antiplasmodial activity against Plasmodium falciparum FCBR infected in human erythrocytes assessed as parasite viability; assay type: functional, organism-based; details: FCBR/Columbia
Summary of the method: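 P. falciparum FCBR kept in human A Rh+ erythrocytes, RPMI 1640 with 25 mM HEPES, 20 mM bicarbonate, 0.5% AlbuMAX I, 2.5% hematocrit, 37 °C, 94% N2/1% O2/5% CO2. Early-stage parasites plated at 1% parasitemia with compound (DMSO stock diluted 10-fold in 50% ethanol), 100-0.0488 µM, quadruplicates. Ethanol-only negative and 2 µM chloroquine positive controls. Viability assayed by a published method.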

Falcipain 2 = target: T2, Falcipain 2 (Plasmodium falciparum, UniProt Q9N6S8); experiment: Inhibition of Plasmodium falciparum recombinant falcipain-2 after 10 min
T2 sequence (Q9N6S8 whole entry): T1 sequence (whole entry)

[2] = target: Rhodesain (Trypanosoma brucei rhodesiense) (UniProt Q95PM0); experiment: Ratio of Kinact to Ki for Trypanosoma brucei rhodesiense rhodesain after 10 mins
Summary of the method: (§1)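 Rhodesain with Cbz-Phe-Arg-AMC 10 µM in 100 mM sodium acetate pH 5.5, 10 mM DTT. Fluorescence (ex 365/em 460 nm) read continuously for 10 min at increasing inhibitor levels, duplicate runs. Kiapp and kinac from hyperbolic kobs fit, corrected to Ki using Km 0.9 µM. k2nd as kinac/Ki, or from kobs/[I] when linear. Dixon plot if time-independent.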

[3] = Selectivity ratio of Ki for Plasmodium falciparum recombinant falcipain-2 to Ki for Trypanosoma brucei rhodesiense rhodesain
Rhodesain = Rhodesain (Trypanosoma brucei rhodesiense, UniProt Q95PM0); experiment: Inhibition of Trypanosoma brucei rhodesiense rhodesain after 10 mins; summary of the method: as §1
Procathepsin L [4] = target: T3, Procathepsin L (Homo sapiens, UniProt P07711); experiment: Inhibition of human cathepsin L
Summary of the method: (§2)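 Cathepsin L assay on Cbz-Phe-Arg-AMC 5 µM. […] Second-order constant k2nd taken as kinac/Ki.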
Target sequence in this assay (P07711 whole entry): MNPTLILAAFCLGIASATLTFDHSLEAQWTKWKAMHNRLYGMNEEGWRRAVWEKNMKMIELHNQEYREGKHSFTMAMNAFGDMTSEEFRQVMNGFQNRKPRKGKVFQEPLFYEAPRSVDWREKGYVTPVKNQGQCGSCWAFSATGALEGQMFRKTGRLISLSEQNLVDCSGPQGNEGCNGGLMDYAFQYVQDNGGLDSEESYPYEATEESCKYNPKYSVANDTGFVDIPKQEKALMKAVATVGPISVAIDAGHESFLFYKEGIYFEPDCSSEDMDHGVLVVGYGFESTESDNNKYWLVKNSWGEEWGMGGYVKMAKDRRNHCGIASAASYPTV

Procathepsin L [5] = target: T3, Procathepsin L; experiment: Ratio of Kinact to Ki for human cathepsin L; summary of the method: as §2
Target sequence in this assay (P07711 114-333 limits assumed): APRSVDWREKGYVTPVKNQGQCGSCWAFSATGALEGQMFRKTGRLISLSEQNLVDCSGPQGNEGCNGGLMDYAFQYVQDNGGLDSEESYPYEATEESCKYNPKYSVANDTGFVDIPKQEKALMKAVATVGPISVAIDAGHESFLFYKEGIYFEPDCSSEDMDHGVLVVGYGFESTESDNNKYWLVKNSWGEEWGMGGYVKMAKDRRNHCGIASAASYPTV

Rhodesain, sequence (Q95PM0 whole entry): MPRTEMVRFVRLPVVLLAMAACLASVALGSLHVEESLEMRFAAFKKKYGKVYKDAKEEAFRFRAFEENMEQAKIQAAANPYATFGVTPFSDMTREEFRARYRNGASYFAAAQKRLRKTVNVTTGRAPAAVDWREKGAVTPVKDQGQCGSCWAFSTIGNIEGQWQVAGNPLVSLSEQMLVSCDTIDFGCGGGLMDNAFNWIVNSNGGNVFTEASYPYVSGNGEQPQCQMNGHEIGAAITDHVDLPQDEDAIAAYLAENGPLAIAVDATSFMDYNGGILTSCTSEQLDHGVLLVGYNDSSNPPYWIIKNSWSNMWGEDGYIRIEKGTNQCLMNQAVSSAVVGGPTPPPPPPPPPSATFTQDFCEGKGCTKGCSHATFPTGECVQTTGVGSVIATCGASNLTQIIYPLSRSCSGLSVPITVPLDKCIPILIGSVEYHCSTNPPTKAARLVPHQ
Rhodesain (Trypanosoma brucei rhodesiense), sequence (Q95PM0 1-450): as the sequence (Q95PM0 whole entry) above

| SMILES | Ki (Cathepsin B) | Ratio [1] | IC50 (Plasmodium falciparum) | Ki (Falcipain 2) | Ratio [2] | Ratio Ki [3] | Ki (Rhodesain) | Ki (Procathepsin L [4]) | Ratio (Procathepsin L [5]) | Activity (Plasmodium falciparum) |
| --- | --- | --- | --- | --- | --- | --- | --- | --- | --- | --- |
| COC(=O)/C=C/CNC(=O)CN1C(=O)[C@@H](COC(=O)Nc2ccc(Cl)cc2C(F)(F)F)N=C(c2ccc(Br)cc2)c2ccccc21 | > 150 µM | 24500 | 6.33 µM | 1.56 µM | 46000 | 5 | 0.47 µM | > 150 µM | – | – |
| COC(=O)/C=C/CNC(=O)CN1C(=O)[C@@H](COC(=O)Nc2cccc3ccccc23)N=C(c2ccccc2)c2ccccc21 | 25 µM | – | 17.6 µM | 3.48 µM | – | 5 | 0.93 µM | 12.2 µM | 6400 | – |
| CC(C)C[C@H](NC(=O)[C@H]1O[C@@H]1C(=O)O)C(=O)NCCCCN=C(N)N | – | 1.59e+06 | – | – | – | – | – | – | – | – |
| C=CCNC(=O)CN1C(=O)[C@@H](CO)N=C(c2ccccc2)c2ccccc21 | – | – | – | – | – | 5 | – | – | – | Dose-dependent effect |
| COC(=O)/C=C/CNC(=O)CN1C(=O)[C@@H](COC(=O)Nc2ccc(Cl)cc2C(F)(F)F)N=C(c2ccccc2)c2cc(Cl)ccc21 | 6.1 µM | 76000 | 28.9 µM | 0.46 µM | 220000 | 5 | 0.087 µM | 29.8 µM | – | – |
| COC(=O)/C=C/CNC(=O)CN1C(=O)[C@@H](COC(=O)Nc2ccc(Cl)cc2C(F)(F)F)N=C(c2ccccc2)c2ccccc21 | – | 3.57e+06 | – | 0.017 µM | 34600 | 5 | 0.81 µM | – | – | – |
| COC(=O)/C=C/[C@H](CC(C)C)NC(=O)CN1C(=O)[C@@H](COC(=O)Nc2ccc(Cl)cc2C(F)(F)F)N=C(c2ccccc2)c2ccccc21 | 39.1 µM | 18000 | 26.9 µM | 2.22 µM | 36000 | 5 | 0.87 µM | > 150 µM | – | – |
| CCCCNC(=O)OC[C@H]1N=C(c2ccccc2)c2ccccc2N(CC(=O)NC/C=C/C(=O)OC)C1=O | 20.4 µM | – | – | > 100 µM | – | 5 | – | 2.7 µM | 9400 | Dose-dependent effect |
| COC(=O)/C=C/CNC(=O)CN1C(=O)[C@@H](COC(=O)NC23CC4CC(CC(C4)C2)C3)N=C(c2ccccc2)c2ccccc21 | 13.7 µM | 1.16e+06 | 10.7 µM | 0.014 µM | 4.62e+06 | 5 | 0.0026 µM | 65 µM | 550 | – |
| COC(=O)/C=C/CNC(=O)CN1C(=O)[C@@H](COC(=O)Nc2ccc(OC)cc2)N=C(c2ccccc2)c2ccccc21 | 2.23 µM | – | 33.1 µM | 15.1 µM | – | 5 | 4.3 µM | 12 µM | 12500 | – |
| COC(=O)/C=C/CNC(=O)CN1C(=O)[C@@H](COC(=O)NC2CCCCC2)N=C(c2ccccc2)c2ccccc21 | 12.4 µM | – | – | 89 µM | – | 5 | – | 76.5 µM | – | Dose-dependent effect |
| COC(=O)/C=C/CNC(=O)CN1C(=O)[C@@H](COC(=O)Nc2ccc(Cl)cc2C(F)(F)F)N=C(c2ccc(OC)cc2)c2ccccc21 | 10.9 µM | – | – | > 100 µM | – | 5 | – | 59.9 µM | – | – |
